ChEMBL document CHEMBL4304818, “1,3,4-Oxadiazol-2-ylbenzenesulfonamides as privileged structures for the inhibition of monoamine oxidase B” (Bioorg Med Chem Lett, 2019)
pIC50: −log10 of the molar value.

Legend:
[1] = molecular target: T1, Amine oxidase [flavin-containing] B (Homo sapiens, UniProt P27338); test: Reversible inhibition of human recombinant MAO-B expressed in insect cells microsomes assessed as enzyme residual activity preincubated at concentration of 4 times IC50 with enzyme for 15 mins followed by dialysis of enzyme-inhibitor mixture for 24 hrs followed by twofold dilution and incubation at concentration of 2 times IC50 with enzyme for 20 mins using kynuramine as substrate by fluorescence …
T1 sequence (P27338 whole entry): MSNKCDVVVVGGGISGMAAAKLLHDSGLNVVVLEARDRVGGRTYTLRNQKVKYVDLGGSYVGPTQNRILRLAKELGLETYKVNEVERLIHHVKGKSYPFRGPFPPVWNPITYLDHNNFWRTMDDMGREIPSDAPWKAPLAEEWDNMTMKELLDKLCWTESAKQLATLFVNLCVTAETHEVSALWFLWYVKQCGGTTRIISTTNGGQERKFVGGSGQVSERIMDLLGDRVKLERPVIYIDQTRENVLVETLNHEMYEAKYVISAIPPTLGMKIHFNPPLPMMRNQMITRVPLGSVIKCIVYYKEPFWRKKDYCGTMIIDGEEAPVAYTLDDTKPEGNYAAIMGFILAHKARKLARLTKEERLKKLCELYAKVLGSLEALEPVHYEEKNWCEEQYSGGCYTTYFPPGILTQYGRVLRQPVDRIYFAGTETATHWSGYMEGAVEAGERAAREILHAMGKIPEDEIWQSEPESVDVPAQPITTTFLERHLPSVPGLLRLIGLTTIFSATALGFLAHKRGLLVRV

[2] = molecular target: T1, Amine oxidase [flavin-containing] B; test: Inhibition of human recombinant MAO-B expressed in insect cells microsomes assessed as enzyme residual activity preincubated at concentration of 4 times IC50 with enzyme for 24 hrs followed by twofold dilution and incubation at concentration of 2 times IC50 with enzyme for 20 mins using kynuramine as substrate by fluorescence spectrophotometry (reference value: 100%)
[3] = molecular target: T2, Amine oxidase [flavin-containing] A (Homo sapiens, UniProt P21397); test: Inhibition of human recombinant MAO-A expressed in insect cells microsomes assessed as inhibition of 4-hydroxyquinoline formation using kynuramine as substrate incubated for 20 mins by fluorescence spectrophotometry analysis
T2 sequence (P21397 whole entry): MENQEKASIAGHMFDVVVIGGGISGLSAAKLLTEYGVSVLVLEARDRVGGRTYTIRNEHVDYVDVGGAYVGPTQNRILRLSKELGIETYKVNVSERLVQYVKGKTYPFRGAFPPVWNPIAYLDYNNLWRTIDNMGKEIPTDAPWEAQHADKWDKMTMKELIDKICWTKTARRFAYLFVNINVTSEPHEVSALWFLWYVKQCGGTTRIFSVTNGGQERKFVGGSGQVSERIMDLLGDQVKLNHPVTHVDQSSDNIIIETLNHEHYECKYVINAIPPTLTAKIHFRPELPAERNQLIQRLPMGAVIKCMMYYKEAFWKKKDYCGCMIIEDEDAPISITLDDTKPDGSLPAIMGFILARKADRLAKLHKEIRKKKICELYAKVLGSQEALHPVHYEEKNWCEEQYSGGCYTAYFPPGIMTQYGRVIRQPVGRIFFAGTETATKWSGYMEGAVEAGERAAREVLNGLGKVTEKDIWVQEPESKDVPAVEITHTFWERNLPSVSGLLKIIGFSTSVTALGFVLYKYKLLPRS
Method in brief: (§1)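 Recombinant human MAO-A and MAO-B as enzyme sources with kynuramine as non-selective substrate; product 4-hydroxyquinoline read by fluorescence spectrophotometry. Activity measured across a range of inhibitor concentrations, sigmoidal rate vs log[inhibitor] curves fitted for IC50; triplicate measurements, mean ± SD. Top concentration tested 100 µM. SI taken as IC50(MAO-A)/IC50(MAO-B).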

[4] = molecular target: T1, Amine oxidase [flavin-containing] B; format: cell-based
[5] = organism: Homo sapiens; test: Selectivity index, ratio of IC50 for human recombinant MAO-A expressed in insect cells microsomes to IC50 for human recombinant MAO-B expressed in insect cells microsomes
Method in brief: as §1

Row | Structure (SMILES) | Activity [1] [%] | Activity [2] [%] | pIC50 [3] | pIC50 [4] | Ratio IC50 [5]
1 | NS(=O)(=O)c1ccc(-c2nnc(-c3ccc(Cl)c(Cl)c3)o2)cc1 | 60 | 44 |  |  | 
2 | Cc1ccc(-c2nnc(-c3ccccc3)o2)cc1S(N)(=O)=O |  |  | < 4.00 | 6.12 | > 130
3 | N#Cc1ccc(-c2nnc(-c3ccc(S(N)(=O)=O)cc3)o2)cc1 |  |  | 4.61 | 6.50 | 76
4 | NS(=O)(=O)c1ccc(-c2nnc(-c3ccccc3)o2)cc1 |  |  | 4.19 | 6.77 | 380
5 | Cc1ccc(-c2nnc(-c3cccc(S(N)(=O)=O)c3)o2)cc1 |  |  | 4.21 | 6.24 | 108
6 | NS(=O)(=O)c1ccc(-c2nnc(-c3ccc(Cl)cc3)o2)cc1 |  |  | 4.17 | 7.32 | 1420
7 | NS(=O)(=O)c1ccc(-c2nnc(-c3ccc(F)cc3)o2)cc1 |  |  | 4.08 | 7.10 | 1060
8 | N#Cc1ccc(C(=O)NNC(=O)c2ccc(S(N)(=O)=O)cc2)cc1 |  |  | 4.79 | 5.93 | 14
9 | NS(=O)(=O)c1ccc(C(=O)NNC(=O)c2ccc(Cl)cc2)cc1 |  |  | 4.25 | 4.93 | 4.8
10 | NS(=O)(=O)c1ccc(C(=O)NNC(=O)c2ccccc2)cc1 |  |  | 4.20 | < 4.00 | < 0.6

Continued, in another order:

Row | Activity [1] [%] | Activity [2] [%] | pIC50 [3] | pIC50 [4] | Structure (SMILES) | Ratio IC50 [5]
11 |  |  | < 4.00 | 6.36 | NS(=O)(=O)c1cc(-c2nnc(-c3ccccc3)o2)ccc1Cl | > 228
12 |  |  | 4.87 | 5.00 | NS(=O)(=O)c1ccc(C(=O)NNC(=O)c2ccc(Cl)c(Cl)c2)cc1 | 1.3
13 |  |  | < 4.00 | 6.68 | NS(=O)(=O)c1cccc(-c2nnc(-c3ccc(Cl)cc3)o2)c1 | > 476
14 |  |  | 4.46 | 6.01 | NS(=O)(=O)c1cccc(-c2nnc(-c3ccc(F)cc3)o2)c1 | 35
15 |  |  | 4.40 | < 4.00 | NS(=O)(=O)c1ccc(C(=O)NNC(=O)c2ccc(F)cc2)cc1 | < 0.4
